H9c2 protect – myocardial damage modulation in H9c2 cells | protection from H2O2 cell death, % at 20 µM | H9c2 cardiomyocytes, H2O2 injury protection, ATPLite, 2 h | 360,000 tested, 0.63% active;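 active = compounds giving at least 50% protection of heart cells from peroxide-induced death in the single-dose screen, raw or plate-pattern-corrected value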;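 also: 0% = DMSO wells with peroxide and 100% = DMSO wells without peroxide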
B2AR ag – activates human beta-2 adrenergic receptor causing internalization; P07550; Am2.2-beta2AR cells, FAP receptor internalization, flow cytometry; response, % (concentration not given with the values); 340,000 tested, 0.43% active;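 active = response above a set limit, near 3 SD of response in nonfluorescent compounds, cut at about 42% in these data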
Target sequence (P07550 whole entry, looked up): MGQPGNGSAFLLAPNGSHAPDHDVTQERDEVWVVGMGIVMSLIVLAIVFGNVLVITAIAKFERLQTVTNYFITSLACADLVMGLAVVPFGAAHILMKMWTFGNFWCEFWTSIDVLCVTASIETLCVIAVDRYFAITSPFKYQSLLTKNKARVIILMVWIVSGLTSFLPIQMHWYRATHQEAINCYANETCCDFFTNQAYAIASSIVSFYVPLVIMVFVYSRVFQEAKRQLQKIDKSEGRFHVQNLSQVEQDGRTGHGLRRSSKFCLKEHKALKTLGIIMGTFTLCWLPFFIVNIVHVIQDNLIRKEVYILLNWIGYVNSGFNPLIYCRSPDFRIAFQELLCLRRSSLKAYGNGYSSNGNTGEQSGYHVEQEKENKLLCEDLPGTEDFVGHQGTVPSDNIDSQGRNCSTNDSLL
UCH37 DUB inh – inhibitors of human deubiquitinating enzyme UCH37; purified proteasome/UCH37, Ub-AMC cleavage fluorescence; inhibition, % (test concentration not listed); 330,000 tested, 0.33% active; AID 588478;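 active = mean inhibition over replicate wells above about 20%, limit read from the data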;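 also: 0% = compound-free wells with enzyme and 100% = wells lacking proteasome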
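Material: Human UCH37 enzyme supplied as purified proteasome complex | Schedule: 30 min compound-proteasome preincubation then 25 min substrate reaction, room temperature | Detection: AMC fluorescence from Ub-AMC cleavage, excitation 355 nm, emission 460 nm | Benchmarks: Wells without proteasome as full block, compound-free enzyme plus substrate as uninhibited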
HKDC1 inhibitor – HKDC1 (human) hexokinase inhibition | Q2TB90 | recombinant HKDC1, G6PDH/diaphorase resazurin coupled fluorescence | 340,000 tested, 0.16% active | AID 493160 | inhibition, % at 20 µM;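 active = inhibition above about 35% when tested at 20 µM, limit read from the data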;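 also: plate controls were DMSO wells with enzyme for no effect and DMSO wells lacking enzyme for full effect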
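Assay system – recombinant HKDC1 (HK5) hexokinase enzyme, produced in-house · Input – HKDC1 at 5 µg/mL · Reagent – glucose plus 1 mM ATP as hexokinase substrates · Timing – 90 min reaction incubation at room temperature, dark · Measured by – G6PDH/diaphorase-coupled fluorescence, 1 mM NADP, 100 µM resazurin, 525/613 nm · Benchmarks – DMSO-enzyme wells negative, buffer-substituted wells positive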
aDG glyco up – alpha-DG glycosylation activation. AID 624168. Pro5-aDG cells, alpha-DG glycosylation AlphaScreen (IIH6); 0% Pro5, 100% B10-LARGE cell signal. 360,000 tested, 0.22% active. activation, % at 10 µM;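 active = activation of at least 8% versus controls, or a plate z-score of at least 8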;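 also: Pro5 are CHO cells carrying HIG-tagged alpha-DG that lacks glycosylation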
PfGluPho inh – PfG6PD (Plasmodium falciparum) enzyme inhibition. 350,000 tested, 0.78% active. inhibition, % at 20 µM. PfGluPho enzyme, NADPH resazurin-diaphorase fluorescence. AID 504690;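 active = inhibition reaching at least a set limit at 20 µM in the primary screen, cut at about 59% in these data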;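 also: 0% = DMSO wells with substrate and 100% = DMSO wells lacking glucose-6-phosphate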
Numbers without * were called inactive. Sampled rows, rich in hits. Any-hit rate of the full collection: about 2.1%.

For COc1cc(C2C(C#N)=C(C)NC3=C2C(=O)c2ccccc23)cc(OC)c1OC (stereo not given) the results were H9c2 protect 128*, B2AR ag 10, UCH37 DUB inh 5, HKDC1 inhibitor -3, aDG glyco up 0 and PfGluPho inh -15.
`CN(C)C(=O)/C=C\c1cn(-c2ccccc2)nc1-c1ccc2c(c1)OCCO2` gave H9c2 protect 52*, B2AR ag -4, UCH37 DUB inh -1, HKDC1 inhibitor -5, aDG glyco up 0 and PfGluPho inh 24.
CC(=NNC(=O)C1CCCN(S(=O)(=O)c2ccccc2)C1)c1ccccn1 (stereo not given) was read as UCH37 DUB inh 3.
CC(=C/c1ccc(C(C)C)cc1)/C=N/NC(=O)c1ccncc1 was read as H9c2 protect 58*, B2AR ag 20, HKDC1 inhibitor -5, aDG glyco up 0 and PfGluPho inh 1.
For CCOC(=O)c1cc(C(C)=NOC(=O)c2ccc(Cl)cc2)on1 the results were UCH37 DUB inh 4.
For Cc1nc2oc3c(NCc4ccccn4)ncnc3c2c2c1COC(C)(C)C2 the results were H9c2 protect 22, B2AR ag -13, UCH37 DUB inh -46, HKDC1 inhibitor 22, aDG glyco up 0 and PfGluPho inh 23.
CNC(CC(=O)c1ccc([N+](=O)[O-])cc1)C(Cl)(Cl)Cl (stereo not given) was read as H9c2 protect -19, B2AR ag 91*, UCH37 DUB inh 5, HKDC1 inhibitor 12, aDG glyco up 0 and PfGluPho inh 70*.
For Cc1ccc2[nH]c(=O)c(C3C(C#N)=C(N)Oc4c3ccc3cccnc43)cc2c1 (stereo not given) the results were H9c2 protect 64*, B2AR ag -5, UCH37 DUB inh 0, HKDC1 inhibitor 0, aDG glyco up 0 and PfGluPho inh 19.
For O=C(Nc1ccccc1)c1ccc(Nc2c([N+](=O)[O-])cc([N+](=O)[O-])c3ccccc23)cc1 the results were H9c2 protect -14, B2AR ag 15, HKDC1 inhibitor 0, aDG glyco up 2 and PfGluPho inh -15.
Cc1ccc(-n2cc(-c3ccccc3)c3c(N4CCOCC4)ncnc32)cc1 was read as H9c2 protect 57*, B2AR ag 12, UCH37 DUB inh -2, HKDC1 inhibitor 6, aDG glyco up 1 and PfGluPho inh -1.
For C=CCn1cc(/C=C/c2cc[n+](C)cc2)c2ccccc21 the results were H9c2 protect -14, B2AR ag inactive, UCH37 DUB inh 22*, HKDC1 inhibitor 3, aDG glyco up 0 and PfGluPho inh 5.
`Cc1ccc(C=NN2CCN(Cc3cccc4ccccc34)CC2)s1` gave UCH37 DUB inh 3.
`Cc1cc(C)c2c(N)c(C(=O)N/N=C/c3cccnc3)sc2n1` gave H9c2 protect 66*, B2AR ag 11, HKDC1 inhibitor -2, aDG glyco up 0 and PfGluPho inh 33.
For COc1cc(C=NNC(=O)CSCc2ccc([N+](=O)[O-])cc2)cc(OC)c1OC the results were UCH37 DUB inh 5.
O=C(CNC(c1ccccc1)c1ccccc1)Nc1ccccc1F was read as H9c2 protect 2, B2AR ag 4, UCH37 DUB inh 2, HKDC1 inhibitor -1, aDG glyco up 0 and PfGluPho inh -21.
CN=c1scc(-c2cccs2)n1/N=C/c1ccc(O)c(O)c1O was read as H9c2 protect -7, B2AR ag 106*, HKDC1 inhibitor 27, aDG glyco up 0 and PfGluPho inh 34.
CC(=NNC(=O)CN(c1ccc(C)cc1)S(C)(=O)=O)c1cccs1 was read as UCH37 DUB inh 1.
`O=C(NN=Cc1cc2c(cc1Cl)OCO2)c1ccc2c(c1)OCCO2` gave UCH37 DUB inh 5.
For CC(=O)Nc1cc(-c2ccccc2)cn2c(-c3cccc(C(C)=O)c3)cnc12 the results were H9c2 protect 51* and aDG glyco up 0.
For Cn1cc([N+](=O)[O-])c(C(=O)NN=Cc2cc3c(cc2Br)OCO3)n1 the results were UCH37 DUB inh 11.
Screening CCOC(=O)C(=NNc1ccccc1[N+](=O)[O-])c1csc(N)n1 returned UCH37 DUB inh 5.
COc1ccc(N(C(=O)/C=C/c2ccc(OC)c(OC)c2)C2=CC3CCC(C2)N3C)cc1 (stereo not given) was read as H9c2 protect 6, B2AR ag 1, UCH37 DUB inh 3, HKDC1 inhibitor -12, aDG glyco up 1 and PfGluPho inh 8.
`O=C(NN1C(=O)/C(=C/c2ccc(O)c([N+](=O)[O-])c2)SC1=S)c1ccccc1Cl` gave H9c2 protect -3, B2AR ag 7, UCH37 DUB inh 24*, HKDC1 inhibitor 12, aDG glyco up 0 and PfGluPho inh 5.
Screening COc1cc(/C=C/C(=O)CC(=O)/C=C/c2ccc(O)c(OC)c2)ccc1O returned H9c2 protect 75*, B2AR ag -71, UCH37 DUB inh -2, HKDC1 inhibitor 4, aDG glyco up -1 and PfGluPho inh -5.
`Cc1cc(C)cc(N2C(=O)C=CC2=O)c1` gave H9c2 protect -22, B2AR ag 16, UCH37 DUB inh 1, HKDC1 inhibitor -6, aDG glyco up -1 and PfGluPho inh 86*.
Screening Cc1cc(C(=O)NN=Cc2cc(Br)c(Br)o2)n[nH]1 returned UCH37 DUB inh 6.
Cc1cc(C)c(S(=O)(=O)N=C2C=C(Sc3ncn[nH]3)C(=O)c3ccccc32)cc1C was read as UCH37 DUB inh 31*.
For COc1cc(NC(=O)c2ccc(F)cc2)c(OC)cc1Cl the results were H9c2 protect 3, B2AR ag -4, UCH37 DUB inh 3, HKDC1 inhibitor -2, aDG glyco up 0 and PfGluPho inh 1.
Screening O=C(NC(=S)NCCC1=CCCCC1)c1ccc(Br)o1 returned H9c2 protect -8, B2AR ag -18, UCH37 DUB inh 1, HKDC1 inhibitor -1, aDG glyco up 0 and PfGluPho inh 15.
`COC(=O)C1=C(C)NC(C)=C(C(=O)OC)C1c1cc2cc(C)ccc2[nH]c1=O` gave H9c2 protect 3, B2AR ag 0, UCH37 DUB inh -37, HKDC1 inhibitor 4, aDG glyco up 0 and PfGluPho inh -11.
CCOC(=O)c1cc2c(=O)n3cccc(C)c3nc2n(CCCOC)c1=NC(=O)c1cccnc1 was read as H9c2 protect 101*, B2AR ag 6, UCH37 DUB inh -495, HKDC1 inhibitor -4, aDG glyco up 0 and PfGluPho inh 7.

Screens from PubChem BioAssay.
